# Results taken from ChEMBL document CHEMBL3124927, “New C(4)- and C(1)-derivatives of furo[3,4-c]pyridine-3-ones and related compounds: evidence for site-specific inhibition of the constitutive proteasome and its immunoisoform” (Bioorg Med Chem Lett, 2014).
# pIC50: −log10 of the molar value. The source made the active and inactive calls. The calls are words filed in the database; no cut-off is given here.
# How the values were obtained:
# [1] = Inhibition of 20s constitutive proteasome beta 2 subunit trypsin-like activity in rabbit erythrocytes using Boc-LRR-AMC as substrate incubated for 15 mins prior to substrate addition measured after 45 mins by fluorescence assay; type: cell-based, Oryctolagus cuniculus; settings: for pIC50: read-out: IC50
# Outline: (§1)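 Purified rabbit erythrocyte constitutive 20S fraction, 0.27 nM enzyme, pre-incubated 15 min with or without inhibitor, then Boc-LRR-AMC added. Buffer at pH 7.5. Fluorescence read-out. IC50 is from a plot of percent inhibition against inhibitor concentration, Hill-equation fit.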
# [2] = molecular target: T1, Calpain-1 catalytic subunit (Homo sapiens) (UniProt P07384); test: Inhibition of human calpain-1 using Suc-LLVY-AMC as substrate by fluorescence assay
# T1 sequence (whole entry): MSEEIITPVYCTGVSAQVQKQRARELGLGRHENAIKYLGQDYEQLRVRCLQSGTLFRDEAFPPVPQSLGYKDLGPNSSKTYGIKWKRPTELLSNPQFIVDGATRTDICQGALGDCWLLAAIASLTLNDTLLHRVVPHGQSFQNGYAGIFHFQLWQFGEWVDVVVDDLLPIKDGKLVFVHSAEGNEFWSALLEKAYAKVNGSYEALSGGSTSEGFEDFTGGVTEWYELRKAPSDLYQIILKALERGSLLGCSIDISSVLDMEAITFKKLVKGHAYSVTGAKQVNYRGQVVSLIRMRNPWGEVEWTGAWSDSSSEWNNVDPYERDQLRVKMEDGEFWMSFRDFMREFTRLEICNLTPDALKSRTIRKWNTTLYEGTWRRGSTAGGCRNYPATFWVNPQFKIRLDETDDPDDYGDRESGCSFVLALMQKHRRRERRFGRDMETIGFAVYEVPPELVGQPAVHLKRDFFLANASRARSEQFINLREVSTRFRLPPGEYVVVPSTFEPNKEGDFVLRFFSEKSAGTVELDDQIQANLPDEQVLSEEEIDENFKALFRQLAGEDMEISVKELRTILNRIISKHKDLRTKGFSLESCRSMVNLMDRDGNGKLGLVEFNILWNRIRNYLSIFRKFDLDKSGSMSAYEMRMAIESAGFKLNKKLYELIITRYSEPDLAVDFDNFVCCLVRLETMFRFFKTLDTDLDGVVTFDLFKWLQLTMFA
# Outline: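 Human calpain I fraction, Suc-LLVY-AMC substrate, at 25 °C in 50 mM Tris, 10 mM DTT with CaCl2, pH 7.2. Fluorescence read-out. IC50 is from percent inhibition versus inhibitor concentration.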
# [3] = molecular target: Cathepsin B (Homo sapiens) (UniProt P07858); test: Inhibition of human cathepsin B using Z-RR-AMC as substrate by fluorescence assay
# Outline: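 Human cathepsin B fraction, Z-RR-AMC substrate, at 37 °C in 352 mM KH2PO4, 48 mM Na2HPO4, 1 mM EDTA, 1 mM DTT, pH 6. Fluorescence read-out. IC50 is from percent inhibition versus inhibitor concentration.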
# [4] = Inhibition of 20s constitutive proteasome beta 5 subunit chymotrypsin-like activity in rabbit erythrocytes using Suc-LLVY-AMC as substrate incubated for 15 mins prior to substrate addition measured after 45 mins by fluorescence assay; type: cell-based, Oryctolagus cuniculus; settings: for pIC50: read-out: IC50
# Outline: (§2)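 Purified rabbit erythrocyte constitutive 20S fraction, 0.27 nM enzyme, pre-incubated 15 min with or without inhibitor before substrate addition. Buffer pH 7.5: 20 mM Tris, 1 mM DTT, 10% glycerol, 0.02% (w/v) SDS. Fluorescence read-out. IC50 is from a percent inhibition versus concentration plot, fitted with a Hill-type equation.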
# [5] = Inhibition of 20s constitutive proteasome beta 1 subunit caspase-like activity in rabbit erythrocytes using Z-LLE-betaNA as substrate incubated for 15 mins prior to substrate addition measured after 45 mins by fluorescence assay; type: cell-based, Oryctolagus cuniculus; settings: for pIC50: read-out: IC50; outline: as §2
# [6] = species: Oryctolagus cuniculus; test: Inhibition of 20s constitutive proteasome beta 2 subunit trypsin-like activity in rabbit erythrocytes using Boc-LRR-AMC as substrate at 100 uM incubated for 15 mins prior to substrate addition measured after 45 mins by fluorescence assay relative to control; type: cell-based; outline: as §1
# [7] = species: Oryctolagus cuniculus; test: Inhibition of 20s constitutive proteasome beta 5 subunit chymotrypsin-like activity in rabbit erythrocytes using Suc-LLVY-AMC as substrate at 100 uM incubated for 15 mins prior to substrate addition measured after 45 mins by fluorescence assay relative to control; type: cell-based; outline: as §2
# [8] = species: Oryctolagus cuniculus; test: Inhibition of 20s constitutive proteasome beta 2 subunit trypsin-like activity in rabbit erythrocytes using Boc-LRR-AMC as substrate at 50 uM incubated for 15 mins prior to substrate addition measured after 45 mins by fluorescence assay relative to control; type: cell-based; outline: as §1
# [9] = species: Oryctolagus cuniculus; test: Inhibition of 20s constitutive proteasome beta 1 subunit caspase-like activity in rabbit erythrocytes using Z-LLE-betaNA as substrate at 100 uM incubated for 15 mins prior to substrate addition measured after 45 mins by fluorescence assay relative to control; type: cell-based; outline: as §2
IC50 [1],inhibition [2],inhibition [3],IC50 [4],IC50 [5],SMILES,also measured
Not Active,inactive,inactive,Not Active,,O=C1OC2(CCCCC2)c2ccnc(O)c21,pIC50 [5]: 4.56
Not Active,inactive,inactive,Not Active,,Cc1nccc2c1C(=O)OC21CCCCC1,pIC50 [5]: 4.79
Not Active,inactive,inactive,Not Active,Not Active,CC1(C)OC(=O)C(C(N)=S)=C1c1ccccc1,
,,,Not Active,Not Active,O=c1c2c(-c3ccc(Cl)cc3)csc2ncn1CCc1ccc(Cl)cc1,inhibition [6]: 52%
Not Active,inactive,inactive,Not Active,Not Active,CC1(C)OC(=O)C(C(N)=O)=C1/C=C/c1ccccc1,
Not Active,,,,Not Active,C=C1c2c(ncn(CC(O)CN3CCOCC3)c2=O)OC1(C)C (configuration not stated),inhibition [7]: 33%
Not Active,inactive,inactive,,Not Active,CC1(C)OC(=O)c2c1ccnc2NCC(O)COc1ccc(F)cc1 (configuration not stated),inhibition [7]: 29%
,inactive,inactive,Not Active,Not Active,Cc1nccc2c1C(=O)OC2(C)C,pIC50 [1]: 4.06
Not Active,,,,Not Active,C=C1c2c(ncn(C)c2=O)OC12CCCCC2,inhibition [7]: 30%
Not Active,,,Not Active,Not Active,Cc1ccc(CCn2cnc3sc(C)c(C)c3c2=O)cc1,
,,,Not Active,Not Active,Cc1sc2ncn(CCCn3ccnc3)c(=O)c2c1C,inhibition [8]: 42%
Not Active,inactive,inactive,Not Active,Not Active,O=c1[nH]ccc2c1c(=O)oc1ccccc12,
Not Active,inactive,inactive,Not Active,Not Active,CCOC(=O)C1=C(/C=C/N(C)C)C(C)(C)OC1=O,
,,,Not Active,Not Active,Cc1sc2ncn(CCc3ccc(Cl)cc3)c(=O)c2c1C,pIC50 [1]: 4.25
,inactive,inactive,,Not Active,Cc1ccc(OCC(O)CNc2nccc3c2C(=O)OC3(C)C)cc1 (configuration not stated),pIC50 [1]: 4.22; inhibition [7]: 36.5%
Not Active,inactive,inactive,,,CCC1(C)OC(=O)c2c1ccnc2N (configuration not stated),inhibition [7]: 21.5%; pIC50 [5]: 5.15
Not Active,inactive,inactive,Not Active,,CC1(C)OC(=O)c2c1ccnc2NCC(O)COc1ccccc1 (configuration not stated),pIC50 [5]: 4.32
,,,,,C[C@@]12OC(=O)[C@]1([C@@H](O)[C@@H]1C=CCCC1)NC(=O)[C@@H]2CCCl [MARIZOMIB],pIC50 [1]: 7.68; pIC50 [4]: 8.59; pIC50 [5]: 6.34
Not Active,,,Not Active,Not Active,C=C1c2c(ncn(CC(O)COc3ccccc3)c2=O)OC1(C)C (configuration not stated),
,inactive,inactive,,Not Active,CC1(C)OC(=O)c2c1ccnc2NCC(O)COc1ccc(Cl)cc1 (configuration not stated),pIC50 [1]: 4.32; inhibition [7]: 63%
Not Active,inactive,inactive,,,O=C1OC2(CCCCC2)c2ccnc(S)c21,inhibition [7]: 52%; inhibition [9]: 20%

IC50 [1],inhibition [2],inhibition [3],IC50 [4],IC50 [5],SMILES,also measured
Not Active,inactive,inactive,,,CC1(C)OC(=O)c2c1ccnc2Nc1ccc(Cl)cc1,inhibition [7]: 24.5%; inhibition [9]: 41.5%
,,,Not Active,Not Active,C=C1c2c(nc[nH]c2=O)OC1(C)C,pIC50 [1]: 4.23
Not Active,inactive,inactive,Not Active,,Nc1nccc2c1C(=O)OC21CCCCC1,pIC50 [5]: 5.08
Not Active,inactive,inactive,,,CC1(C)OC(=O)c2c1ccnc2S,pIC50 [4]: 4.10; inhibition [9]: 48%
,inactive,inactive,,,CC1(C)OC(=O)c2c1ccnc2NNC(N)=S,inhibition [7]: 26%; inhibition [9]: 41%; inhibition [6]: 29%
,inactive,inactive,Not Active,,CC1(C)OC(=O)c2c1ccnc2N,pIC50 [5]: 5.10; inhibition [6]: 35%
,,,Not Active,Not Active,O=c1c2c(-c3ccc(Cl)cc3)csc2ncn1CCc1ccc(F)cc1,inhibition [8]: 56%
,,,Not Active,Not Active,Cc1sc2ncn(CCCN3CCOCC3)c(=O)c2c1C,inhibition [6]: 53%
,,,Not Active,Not Active,C=C1c2c(ncn(CCCN3CCOCC3)c2=O)OC1(C)C,inhibition [6]: 48%
,,,Not Active,,C=C1c2c(ncn(CCCn3ccnc3)c2=O)OC1(C)C,pIC50 [5]: 4.33; inhibition [6]: 56%
Not Active,,,Not Active,Not Active,C=C1c2c(nc[nH]c2=O)OC1(C)c1ccccc1 (configuration not stated),
,inactive,inactive,,Not Active,Cc1cc(=O)oc2cc[nH]c(=O)c12,pIC50 [1]: 5.06; pIC50 [4]: 4.53
Not Active,inactive,inactive,Not Active,,CC1(C)OC(=O)c2c1ccnc2O,pIC50 [5]: 4.78
Not Active,inactive,inactive,Not Active,Not Active,CC(N)C1=C(c2ccccc2)C(C)(C)OC1=O (configuration not stated),
Not Active,inactive,inactive,Not Active,,CC1(C)OC(=O)c2c1ccnc2N1CCCCC1,inhibition [9]: 41.6%
,,,Not Active,Not Active,Cc1sc2ncn(CCc3ccccc3)c(=O)c2c1C,inhibition [6]: 42%
,,,Not Active,Not Active,C=C1c2c(ncn(-c3ccc(Br)cc3)c2=O)OC1(C)C,inhibition [6]: 29%
Not Active,,,Not Active,Not Active,CC12CCCC=C1c1c(nc[nH]c1=O)O2 (configuration not stated),
Not Active,,,Not Active,Not Active,C=C1c2c(ncn(CCO)c2=O)OC1(C)C,
,,,Not Active,Not Active,O=c1c2c(-c3ccc(Cl)cc3)csc2ncn1CCc1ccccc1,inhibition [6]: 48%
